Usually IC50 stands for the concentration that gives 50% inhibition. Broadly, the EC50 is the concentration needed to bring the measured effect to its halfway point. One may read the CC50 as the concentration at which the toxic effect on the cells reaches its halfway point. The low end stands for harm at low concentration, the high end for better tolerance by the cells.

The text below walks through data of ChEMBL document CHEMBL1140133, “Phosphoramidate dinucleosides as hepatitis C virus polymerase inhibitors” (J Med Chem, 2008).

The subject of data set [1] is Hepatitis C virus. Description: Inhibition of HCV 1b histidine tagged NS5B-delta55 polymerase-mediated RNA synthesis expressed in Escherichia coli BL21 cells assessed as decrease in accumulation of pppGC product. The arrangement: species or system Hepatitis C virus subtype 1b. The procedure, abridged:
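Recombinant NS5B-Δ55 with C-terminal His6, purified. Mix holds 10 µM RNA template (3′ end of HCV minus strand), 100 µM α-32P-CTP, 50 µM GTP and inhibitor 0–500 µM. Started with 1 µM NS5B, 30 °C 15 min, EDTA/formamide quench. pppGC resolved on sequencing gel, phosphorimager-quantified; IC50 fitted, ≥3 experiments.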

For data set [2], the system named is Hepatitis C virus. Description: Antiviral activity against HCV 1b in human Huh-5-2 cells assessed as inhibition of viral replication after 72 hrs by luciferase assay. To be noted: genotype 1b, Huh-5-2, 72 h. The class given is functional, organism-based, Hepacivirus hominis. The procedure, abridged: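 Huh-5-2 cells carrying HCV 1b subgenomic replicon (luciferase reporter), seeded 7000/well and left 24 h; five 5-fold serial dilutions from 50 µg/mL (~60 µM) added in medium without G418; 37 °C, 5% CO2, 72 h. Luciferase read after Glo-lysis; signal as % of untreated cultures, EC50 calculated. Interferon α-2a (500 IU) positive control.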

Data set [3] is described as follows: Cytotoxicity against human Huh-5-2 cells after 3 days by MTS assay. The class given is cell-based. The procedure, abridged: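 Parallel Huh-5-2 replicon cultures seeded 7000 cells/well, treated the same way as the antiviral assay (five 5-fold dilutions from ~60 µM, no G418). Cell proliferation measured 3 days after compound addition by MTS bioreduction to formazan, read on a plate reader.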
(In general: Tetrazolium assays rely on reduction of a dye to a coloured formazan, in cell work by metabolically active cells.)

Consider `COCCNP(=O)(OC[C@H]1O[C@@H](n2ccc(N)nc2=O)[C@H](O)[C@@H]1O)O[C@H]1[C@@H](OC)[C@H](n2cnc3c(=O)[nH]c(N)nc32)O[C@@H]1COP(=O)(O)O` (stereo not given in full), for which the IC50 with Hepatitis C virus [1] amounted to 106 µM. For the same molecule, the EC50 in the data set with Hepatitis C virus [2] was more than 60 µM. This molecule also had a CC50 at 72 h in data set [3] of more than 60 µM.
With `CO[C@@H]1[C@H](OP(=O)(NCCCCCC(=O)O)OC[C@H]2O[C@@H](n3ccc(N)nc3=O)[C@H](O)[C@@H]2O)[C@@H](CO)O[C@H]1n1cnc2c(=O)[nH]c(N)nc21` (stereo not given in full), the IC50 in the data set on Hepatitis C virus [1] was found to be 160 µM.
On to `COCCNP(=O)(OC[C@H]1O[C@@H](n2ccc(N)nc2=O)[C@H](O)[C@@H]1O)O[C@H]1[C@@H](OC)[C@H](n2cnc3c(=O)[nH]c(N)nc32)O[C@@H]1COP(=O)(O)S` (stereo not given in full), for which the concentration for half-maximal inhibition (IC50) in the data set on Hepatitis C virus [1] is 47 µM. In addition, the concentration for a half-maximal effect (EC50) in the data set on Hepatitis C virus [2] is more than 60 µM. In addition, the CC50 at 72 h in data set [3] was more than 60 µM.
Take `CO[C@@H]1[C@H](OP(=O)(NCCCCCC(=O)O)OC[C@H]2O[C@@H](n3ccc(N)nc3=O)[C@H](O)[C@@H]2O)[C@@H](COP(=O)(O)O)O[C@H]1n1cnc2c(=O)[nH]c(N)nc21` (stereo not given in full): in the data set on Hepatitis C virus [1], the IC50 was determined as 69 µM. Moreover, in the data set with Hepatitis C virus [2], the EC50 is 41 µM. For the same molecule, in data set [3], the CC50 at 72 h was more than 60 µM.
For `COCCNP(=O)(OC[C@H]1O[C@@H](n2ccc(N)nc2=O)[C@H](O)[C@@H]1O)O[C@H]1[C@@H](OC)[C@H](n2cnc3c(=O)[nH]c(N)nc32)O[C@@H]1CO` (stereo not given in full), the half-maximal inhibitory concentration (IC50) in the data set on Hepatitis C virus [1] is more than 200 µM.
Still for that read-out and setting: as for `CO[C@@H]1[C@H](OP(=O)(NCCCN(C)C)OC[C@H]2O[C@H](n3ccc(N)nc3=O)[C@H](O)[C@@H]2O)[C@H](COP(=O)(O)O)O[C@H]1n1cnc2c(=O)[nH]c(N)nc21` (stereo not given in full), the figure is more than 200 µM.
For `CO[C@@H]1[C@H](OP(=O)(NCCCCCC(=O)O)OC[C@H]2O[C@@H](n3ccc(N)nc3=O)[C@H](O)[C@@H]2O)[C@@H](COP(=O)(O)S)O[C@H]1n1cnc2c(=O)[nH]c(N)nc21` (stereo not given in full), in the data set on Hepatitis C virus [1], the IC50 worked out at 52 µM. Also, the half-maximal effective concentration (EC50) with Hepatitis C virus [2] turned out to be 38 µM. Moreover, in data set [3], the CC50 at 72 h was more than 60 µM.
